What was measured:
Recombinant rat β-NGF = Recombinant rat β-NGF (Rattus norvegicus, UniProt P25427); experiment: NGF binding and release from hydrogels; details: for NGF remaining in solution after incubation: 10 ng/well NGF in uDMEM, 2 h, ELISA, 10% PEG hydrogels, 5 mM peptide; for release of NGF from hydrogels: monitored over 48 h after initial binding
In short: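 Recombinant rat β-NGF at 0.05 µg/mL final in uDMEM added. Media collected with replacement at 2, 4, 6, 24 and 48 h and stored at −80 °C. Sandwich ELISA gave bound NGF and cumulative release.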

radiolabeled lipoplexes = experiment: DNA binding and release of lipoplexes to hydrogel surfaces; details: for amount of bound DNA retained: release study, by day 6
In short: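 Cell-free hydrogels carrying 5 mM RDG, KDKG, K4 or K8 peptide, washed immediately and after 1 h swelling in uDMEM. Radiolabelled TransFast–plasmid lipoplexes in uDMEM added at 2 µg DNA/well for 2 h at room temperature. Unbound solution removed and scintillation-counted. Gels washed twice with uDMEM immediately and at 2, 4 and 6 h, then sampled periodically with replacement for 6 days. Counts converted to DNA via standard curve.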

[1] = cited from earlier work

Recombinant rat β-NGF, sequence (P25427 122-241): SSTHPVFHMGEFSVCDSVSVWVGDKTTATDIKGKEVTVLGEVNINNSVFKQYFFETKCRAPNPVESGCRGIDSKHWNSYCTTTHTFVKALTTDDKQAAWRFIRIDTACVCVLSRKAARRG

Substance | NGF remaining in solution after incubation (Recombinant rat β-NGF) | release of NGF from hydrogels (Recombinant rat β-NGF) | amount of bound DNA retained (radiolabeled lipoplexes) | diffusivity of NGF, DN [1] | rate constant for NGF degradation, kdeg ([1]; in buffered solution) | mean quantity of vector bound, greater than KDKG and RDG conditions (radiolabeled lipoplexes; throughout the 6-day release study)
GCGYGKKKKKKKK [K8] | 3.2 ng | lowest | 41% |  |  | 
NGF: nerve growth factor protein |  |  |  | 12 × 10^−7 cm^2/s | 4.83e-05 s⁻¹ | 
GCGYGRDGSPG [reference compound] | 3.8 ng |  | 20% |  |  | 
GCGKKKK [K4] | 3.4 ng | intermediate between the RDG and K8 conditions |  |  |  | approximately 5%

— paper PMC3100417 (Biomaterials, 2011)
